Assay results collected from several papers.
Each line is one published result; the experiments were not run side by side.
Botulinum neurotoxin type A protease: Botulinum neurotoxin type A, protease (Clostridium botulinum, UniProt P0DPI0)
Cnr1: Cannabinoid receptor 1 (Cnr1, Rattus norvegicus, UniProt P20272)
Slc6a3: Sodium-dependent dopamine transporter (Slc6a3, Rattus norvegicus, UniProt P23977)
NA: Neuraminidase (NA, Influenza A virus, UniProt Q9IGQ6)

Structure (SMILES)	target	read-out	action	method	setting	endpoint	result
O=C1C=CC(=O)N1Cc1ccc(Cl)cc1Cl	Botulinum neurotoxin type A protease	enzyme activity	inhibitor			IC50	80000 nM
COC(=O)C(NC(=O)c1cn(CCCCCF)c2ccccc12)C(C)(C)C (stereo not shown)	Cnr1	ligand displacement		radioligand	cell membranes	IC50	2 nM
CCOC(=O)C1C(OC(c2ccc(F)cc2)c2ccc(F)cc2)CC2CCC1N2CCN (racemic)	Slc6a3	ligand displacement		radioligand	cell membranes	Ki	17.2 nM
O=C1C=C(/C=C/c2ccc(O)c(O)c2)OC12C(c1cc3oc(=O)c4cc(O)c(O)cc4c3c(=O)o1)=Cc1cc(O)c(O)cc12 (stereo not shown)	NA	enzyme activity	inhibitor			IC50	8000 nM
CN1[C@H]2CC[C@@H]1[C@@H](c1cc(-c3ccccc3)no1)[C@H](OC(c1ccc(F)cc1)c1ccc(F)cc1)C2	Slc6a3	ligand displacement		radioligand	cell membranes	Ki	14 nM
O=S(=O)(c1ccc(O)c2nc(Cl)ccc12)N1CCc2c(Cl)cccc21	Botulinum neurotoxin type A protease	enzyme activity	inhibitor			IC50	> 30000 nM
CC1=CC(=O)C2(O1)C(c1cc3oc(=O)c4cc(O)c(O)cc4c3c(=O)o1)=Cc1cc(O)c(O)cc12 (stereo not shown)	NA	enzyme activity	inhibitor			IC50	8100 nM
CC(C)NC(C)C(=O)c1cccc(Cl)c1 (stereo not shown)	Slc6a3	transporter uptake	inhibitor	radiometric		IC50	537 nM
CCCCCCC(C)(C)c1cc(O)c2c(c1)OC(C)(C)[C@@H]1CC=C(C)C[C@@H]21	Cnr1	ligand displacement		radioligand		Ki	0.9 nM
CC(Cc1cccc(Cl)c1)NC(C)(C)C (stereo not shown)	Slc6a3	transporter uptake	inhibitor	radiometric		IC50	938 nM
CN(C)CCc1c[nH]c2ccccc12	5-hydroxytryptamine receptor 1B (HTR1B, Homo sapiens, UniProt P28222)	ligand displacement		radioligand		Ki	130 nM
CC(C)(C)C(NC(=O)c1cn(CCCCCF)c2ccccc12)C(=O)O (stereo not shown)	Cnr1	ligand displacement		radioligand	cell membranes	IC50	3340 nM
CC(N)C(=O)c1cccc(Cl)c1 (stereo not shown)	Slc6a3	transporter uptake	inhibitor	radiometric		IC50	399 nM
